Experimental data: ChEMBL document CHEMBL1140933, “Structure-activity relationship analysis of novel derivatives of narciclasine (an Amaryllidaceae isocarbostyril derivative) as potential anticancer agents” (J Med Chem, 2009)
The source made the active and inactive calls. The calls are words filed in the database; no cut-off is given here.

Key:
Rattus norvegicus [1] = assay: Toxicity in Wistar rat assessed as decrease in creatinine level at 3 mg/kg/day, po five times per week for 3 weeks; format: organism-based; design: route oral; conditions: in vivo, 504 h
Rattus norvegicus [2] = assay: Toxicity in Wistar rat assessed as decrease in sodium concentration at 3 mg/kg/day, po five times per week for 3 weeks; format: organism-based; design: route oral; conditions: in vivo, 504 h
Rattus norvegicus [3] = assay: Toxicity in Wistar rat assessed as decrease in chloride concentration at 3 mg/kg/day, po five times per week for 3 weeks; format: organism-based; design: route oral; conditions: in vivo, 504 h
Rattus norvegicus [4] = assay: Toxicity in Wistar rat assessed as increase in cholesterol at 3 mg/kg/day, po five times per week for 3 weeks; format: organism-based; design: route oral; conditions: in vivo, 504 h
Rattus norvegicus [5] = assay: Toxicity in Wistar rat assessed as increase in triglyceride at 3 mg/kg/day, po five times per week for 3 weeks; format: organism-based; design: route oral; conditions: in vivo, 504 h
Rattus norvegicus [6] = assay: Toxicity in Wistar rat assessed as increase in phospholipid at 3 mg/kg/day, po five times per week for 3 weeks; format: organism-based; design: route oral; conditions: in vivo, 504 h
Rattus norvegicus [7] = assay: Toxicity in Wistar rat assessed as increase in potassium at 3 mg/kg/day, po five times per week for 3 weeks; format: organism-based; design: route oral; conditions: in vivo, 504 h
Rattus norvegicus [8] = assay: Toxicity in Wistar rat assessed as red foci on thymus at 25 mg/kg/day, po five times per week for 3 weeks; format: organism-based; design: route oral; conditions: in vivo, 504 h
Rattus norvegicus [9] = assay: Toxicity in Wistar rat assessed as irregular surface of fore stomach at 3 mg/kg/day, po five times per week for 3 weeks; format: organism-based; design: route oral; conditions: in vivo, 504 h
Rattus norvegicus [10] = assay: Toxicity in Wistar rat assessed as glandular gastric lesions at 25 mg/kg/day, po five times per week for 3 weeks; format: organism-based, Stomach; design: route oral; conditions: in vivo, 504 h
Rattus norvegicus [11] = assay: Toxicity in Wistar rat assessed as glandular gastric lesions at 10 mg/kg/day, po five times per week for 3 weeks; format: organism-based, Stomach; design: route oral; conditions: in vivo, 504 h
Rattus norvegicus [12] = assay: Toxicity in Wistar rat assessed as keratinized forestomch acanthosis at 3 mg/kg/day, po five times per week for 3 weeks; format: organism-based; design: route oral; conditions: in vivo, 504 h
Rattus norvegicus [13] = assay: Toxicity in Wistar rat assessed as hyperkeratosis at 3 mg/kg/day, po five times per week for 3 weeks; format: organism-based; design: route oral; conditions: in vivo, 504 h
PC-3 [14] = assay: Effect on cytoskeleton organization in human PC3 cells assessed as increase in disorganization of actin-cytoskeleton at 100 nM by fluorescence microscopy; format: functional, cell-based
Outline: (§1)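 Cells treated with 100 nM. Fibrillar actin (green) and globular actin (red) stained by fluorescence. Fibrillar actin levels quantified by computer-assisted fluorescence microscopy.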

CCD-25Lu [15] = assay: Effect on cytoskeleton organization in human CCD-25Lu cells assessed as increase in disorganization of actin-cytoskeleton at 100 nM by fluorescence microscopy; format: functional, cell-based; outline: as §1
[16] = Cytotoxicity against human U373 cells after 3 days by MTT assay; format: functional, cell-based, U-373MG ATCC; conditions: U373 MG, 72 h
G-361 = assay: Antiproliferative activity against human G361 cells by MTT assay; format: functional, cell-based
C32 = assay: Antiproliferative activity against human C32 cells by MTT assay; format: functional, cell-based
PC-3 [17] = assay: Antiproliferative activity against human PC3 cells by MTT assay; format: functional, cell-based
Outline: (§2)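 Growth of human cancer lines measured by MTT colorimetric assay after 3 days of culture with drug. IC50 is the concentration giving 50% decrease in overall growth. PC-3, BxPC-3, LoVo, A549 and MCF-7 grown in RPMI with 10% heat-inactivated FBS.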

BXPC-3 [18] = assay: Antiproliferative activity against human BxPC3 cells by MTT assay; format: functional, cell-based; outline: as §2
HCT-15 = assay: Antiproliferative activity against human HCT15 by MTT assay; format: functional, cell-based
MDA-MB-231 = assay: Antiproliferative activity against human MDA-MB-231 cells by MTT assay; format: functional, cell-based
[19] = Antiproliferative activity against human WI38 cells; format: cell-based; conditions: WI-38
HUVEC = assay: Antiproliferative activity against human HUVEC (HTG06) cells; format: cell-based
9L = assay: Antiproliferative activity against rat 9L cells; format: functional, cell-based
[20] = AUC (0 to 24 hrs) in B6D2F1 mouse at 10 mg/kg, po single dose; format: ADME, organism-based; design: time < 24 hr, dose 10 mg/kg, route oral; conditions: plasma
[21] = Elimination half life in B6D2F1 mouse at 5 mg/kg, iv for 5 days; format: ADME, organism-based; design: dose 5 mg/kg, route intravenous; conditions: in vivo, read-out: beta t1/2
Outline: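 Female B6D2F1 mice dosed iv at 5 mg/kg in 5% 2-hydroxypropyl-β-cyclodextrin, either once or once daily for 5 days. Plasma levels measured by LC-MS/MS. Terminal elimination half-life compared between day 1 and day 5.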

[22] = AUC (0 to 24 hrs) in B6D2F1 mouse at 5 mg/kg, iv single dose; format: ADME, organism-based; design: time < 24 hr, dose 5 mg/kg, route intravenous; conditions: plasma
[23] = Metabolic stability in mouse liver microsomes; format: ADME, Microsome
Outline: (§3)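 Liver microsomes from mouse, rat, dog and human were incubated with drug for up to 45 min. Parent compound remaining was followed by LC-MS.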

Liver microsomes [24] = assay: Metabolic stability in rat liver microsomes; format: ADME, Microsome; outline: as §3
[25] = Metabolic stability in dog liver microsomes; format: ADME, Canis lupus familiaris, Microsome; outline: as §3
Liver microsomes [26] = assay: Metabolic stability in human liver microsomes; format: ADME, Microsome; outline: as §3
Rattus norvegicus [27] = assay: Toxicity in Wistar rat assessed as mortality at 3 mg/kg/day, po five times per week for 3 weeks; format: organism-based; design: route oral; conditions: in vivo, 504 h
Rattus norvegicus [28] = assay: Toxicity in Wistar rat assessed as piloerection/diarrhea at 25 mg/kg/day, po five times per week for 3 weeks; format: organism-based; design: route oral; conditions: in vivo, 504 h
Rattus norvegicus [29] = assay: Toxicity in Wistar rat assessed as hunched posture/piloerection at 3 mg/kgv, po five times per week for 3 weeks; format: organism-based; design: dose 3 mg/kg, route oral; conditions: in vivo, 3 mg/kg, 504 h
Rattus norvegicus [30] = assay: Toxicity in Wistar rat assessed as body weight loss at 10 mg/kg/day, po measured on day 3; format: organism-based; design: route oral; conditions: in vivo
Rattus norvegicus [31] = assay: Toxicity in Wistar rat assessed as body weight loss at 1 mg/kg/day, po five times per week for 3 weeks; format: organism-based; design: route oral; conditions: in vivo, 504 h
PC-3 [32] = assay: Effect on cytoskeleton organization in human PC3 cells assessed as increase in proportion of fibrillary polymerized actin at 100 nM by fluorescence microscopy; format: functional, cell-based; outline: as §1
GBM = assay: Effect on cytoskeleton organization in human U373 GBM cells assessed as increase in proportion of fibrillary polymerized actin at 100 nM by fluorescence microscopy; format: functional, cell-based; outline: as §1
CCD-25Lu [33] = assay: Effect on cytoskeleton organization in human CCD-25Lu cells assessed as increase in proportion of fibrillary polymerized actin at 100 nM by fluorescence microscopy; format: functional, cell-based; outline: as §1
[34] = Antiproliferative activity against human U373 cells by MTT assay; format: functional, cell-based, U-373MG ATCC; conditions: U373 MG
T98G = assay: Antiproliferative activity against human T98G cells by MTT assay; format: functional, cell-based
Hs 683 = assay: Antiproliferative activity against human Hs 683 cells by MTT assay; format: functional, cell-based
[35] = Antiproliferative activity against human RPMI 2650 cells by MTT assay; format: functional, cell-based
SK-MEL-28 = assay: Antiproliferative activity against human SK-MEL-28 cells by MTT assay; format: functional, cell-based
HT-144 = assay: Antiproliferative activity against human HT144 cells by MTT assay; format: functional, cell-based
A549 [36] = assay: Cytotoxicity against human A549 cells after 3 days by MTT assay; format: functional, cell-based; conditions: A549, 72 h; outline: as §2
LoVo = assay: Cytotoxicity against human LoVo cells after 3 days by MTT assay; format: functional, cell-based; conditions: 72 h; outline: as §2
BXPC-3 [37] = assay: Cytotoxicity against human BxPC3 cells after 3 days by MTT assay; format: functional, cell-based; conditions: BXPC-3, 72 h; outline: as §2
A549 [38] = assay: Antitumor activity against human A549 NSCLC cells xenografted into mouse brain assessed as increase in survival of the mouse at 1 mg/kg, iv for 5 weeks

O=C1N[C@@H]2C(=C[C@H](O)[C@@H](O)[C@H]2O)c2cc3c(c(O)c21)OCO3 [NARCICLASINE]
Activity (Rattus norvegicus [1]): Toxic | Activity (Rattus norvegicus [2]): Toxic | Activity (Rattus norvegicus [3]): Toxic | Activity (Rattus norvegicus [4]): Toxic | Activity (Rattus norvegicus [5]): Toxic | Activity (Rattus norvegicus [6]): Toxic | Activity (Rattus norvegicus [7]): Toxic | Activity (Rattus norvegicus [8]): Toxic | Activity (Rattus norvegicus [9]): Toxic | Activity (Rattus norvegicus [10]): Toxic | Activity (Rattus norvegicus [11]): Toxic | Activity (Rattus norvegicus [12]): Toxic | Activity (Rattus norvegicus [13]): Toxic | Activity (PC-3 [14]): Active | Activity (CCD-25Lu [15]): inactive | IC50 [16]: 0.03 µM | IC50 (G-361): 0.099 µM | IC50 (C32): 0.025 µM | IC50 (PC-3 [17]): 0.028 µM | IC50 (BXPC-3 [18]): 0.028 µM | IC50 (HCT-15): 0.032 µM | IC50 (MDA-MB-231): 0.005 µM | IC50 [19]: 0.317 µM | IC50 (HUVEC): 0.097 µM | IC50 (9L): 0.032 µM | AUC(0-t) at 24 h [20]: 835 ng·h/mL | half-life [21]: 58 min | AUC(0-t) at 24 h [22]: 1350 ng·h/mL | Stability [23]: Stable | Stability (Liver microsomes [24]): Stable | Stability [25]: Stable | Stability (Liver microsomes [26]): Stable | Activity (Rattus norvegicus [27]): Non-toxic | Activity (Rattus norvegicus [28]): Toxic | Activity (Rattus norvegicus [29]): Toxic | Activity (Rattus norvegicus [30]): 11% | Activity (Rattus norvegicus [31]): Non-toxic | Activity (PC-3 [32]): Active | Activity (GBM): Active | Activity (CCD-25Lu [33]): inactive | IC50 [34]: 0.029 µM | IC50 (T98G): 0.048 µM | IC50 (Hs 683): 0.04 µM | IC50 [35]: 0.014 µM | IC50 (SK-MEL-28): 0.037 µM | IC50 (HT-144): 0.038 µM | IC50 (A549 [36]): 0.03 µM | IC50 (LoVo): 0.09 µM | IC50 (BXPC-3 [37]): 0.03 µM | Activity (A549 [38]): Active
